From PubChem BioAssay come the findings set out here.

Calls of active or inactive are those of the source.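 How the source made its calls, unless noted: active means viability at or below 30% in both replicate assays; inconclusive means viability at or below 30% in just one of the two assays; inactive means the rest.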

Test [1] is described as follows: HUVEC growth inhibition – cell-based, human, primary screen (AID 575).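 Further: 100% = median of untreated cell wells with 0.1% DMSO on each plate.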 Conditions: HUVEC proliferation, CellTiter-Glo luminescence, 72 h; at 10 µM; stronger effect = lower value. The method, boiled down:
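system = HUVEC primary cells | amount = 1250 cells/well | buffer or medium = supplemented EBM, 2% fetal bovine serum | dosing = single-point 10 µM, DMSO 0.1% final | times = 72 h compound incubation | detection = CTG luminescence | read-out = % viability relative to median vehicle-well signal on each plate | control set = vehicle and MePR control wells | format = collagen-coated 384-well format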
(In general: In ATP-based viability assays light output follows the ATP content of the culture.)

Test [2] in a line: growth inhibitors of H69AR lung tumor, primary screen, human, duplicate replicates (AID 580;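 active means viability at or under a set limit in both replicates, limit being median viability minus 3 SD, cut at about 48% in these data, passing the limit was not always enough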;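 further: 100% = mean luminescence of untreated wells and 0% = no signal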). The settings on record: H69AR lung tumor cells viability, ATP luminescence, 72 h; at 10 µM; stronger effect = lower value.
Test [3] can be described thus: reversal of MRP1-mediated doxorubicin resistance, pilot screen, H69AR cells, doxorubicin co-treatment (AID 601;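 active means viability loss from added drug above about 55%, and viability with drug at most 40%, in both replicates, limit read from the data, passing the limit was not always enough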). The settings on record: CellTiter-Glo, 72 h, at 10 µM; for differential viability (reversal): stronger effect = higher value.
Test [4] is described as follows: 384-well plate pilot, post-Golgi transport modulator project, inhibition of yeast transport mutant growth (AID 636; in the data active means inhibition above about 31%). The settings on record: absorbance 615 nm, about 18 h, stronger effect = higher value.
Test [5] in a line: growth suppression of yeast trafficking mutant, preliminary HTS, modulators of trafficking downstream of Golgi apparatus project, 1536-format plate, OD 615 nm (AID 637; in the data active means inhibition above about 30%). Conditions: yeast transport mutant growth, absorbance 615 nm, 18 h; stronger effect = higher value.
The mark [6] stands for this setting: H69AR cells + 2 uM doxorubicin, measured here: viability with 2 uM doxorubicin, stronger effect = lower value.
Setting [7] is: H69AR cells, compound alone cytotoxicity.

For `O=C(O)c1ccc(-n2nc(C(F)(F)F)c3c2-c2ccoc2CC3)cc1`, the viability is 70.8% (inactive) in test [1], 97% (inactive) in test [2], 87.9% in test [3] (setting [6]) and 97% in test [3] (setting [7]). Besides, the differential viability (reversal) in test [3] (H69AR cells + 2 uM doxorubicin) was 9.15% (inactive). The inhibition in test [4] is 0.39% (inactive); in test [5] it was -1.43% (inactive).
`COc1ccc(N(CC(=O)Nc2ccc(F)c(Cl)c2)S(=O)(=O)c2c(C)noc2C)cc1`: the viability in test [1] was 93.8% (inactive); in test [2], 81.5% (inactive); in test [3] (setting [6]) it was 89.3%; in test [3] (setting [7]), 81.5%. The differential viability (reversal) in test [3] (H69AR cells + 2 uM doxorubicin) was -7.84% (inactive). Further, the inhibition is -1.07% (inactive) in test [4] and -6.83% (inactive) in test [5].
Turning to `Cc1ccc(S(=O)(=O)N2CCCC2C(=O)OCc2ccco2)cc1` (centres undefined), the viability in test [1] is 96% (inactive); in test [2] it was 77.2% (inactive); in test [3] (setting [6]) it was 76.8%; in test [3] (setting [7]), 77.2%. Besides, in test [3] (H69AR cells + 2 uM doxorubicin), the differential viability (reversal) is 0.425% (inactive). For the same compound, the inhibition in test [4] was -6.58% (inactive); in test [5], -7.62% (inactive).
In the case of `Cc1cc(NC(=O)c2ccc3nc(-c4ccccc4)c(-c4ccccc4)nc3c2)no1`, the viability is 23.6% (active) in test [1], 13.4% (active) in test [2], 14.8% in test [3] (setting [6]) and 13.4% in test [3] (setting [7]). Moreover, the differential viability (reversal) in test [3] (H69AR cells + 2 uM doxorubicin) is -1.37% (inactive). In addition, the inhibition in test [4] was -1.05% (inactive); in test [5], 0.79% (inactive).
For the compound `CCOC(=O)c1ccc(NC(=O)Nc2ccn(C)n2)cc1`, the viability in test [1] is 101% (inactive); in test [2], 91.2% (inactive); in test [3] (setting [6]), 86.7%; in test [3] (setting [7]), 91.2%. Also, the differential viability (reversal) in test [3] (H69AR cells + 2 uM doxorubicin) is 4.49% (inactive). The inhibition in test [4] is -6.27% (inactive); in test [5], 1.75% (inactive).
On to `COc1ccc(N2CCN(C(=O)CN3C(=O)C4CC=CCC4C3=O)CC2)cc1` (centres undefined), for which the viability in test [1] was 99.7% (inactive); in test [2], 94.6% (inactive); in test [3] (setting [6]), 91.5%; in test [3] (setting [7]), 94.6%. In addition, the differential viability (reversal) in test [3] (H69AR cells + 2 uM doxorubicin) is 3.03% (inactive). Further, the results for the inhibition in test [4] and in test [5] were 2.47% (inactive) and 14.8% (inactive), respectively.
As for `CCCc1nc2ccccc2c2nc(N)nn12`, the viability in test [1] is 99.8% (inactive); in test [2] it was 94.1% (inactive); in test [3] (setting [6]) it was 81.8%; in test [3] (setting [7]) it was 94.1%. The differential viability (reversal) in test [3] (H69AR cells + 2 uM doxorubicin) was 12.3% (inactive). For the same compound, the figures for the inhibition in test [4] and in test [5] were -5.26% (inactive) and 0.95% (inactive), respectively.
As for `Cc1ccc(NC(=O)COc2nc(C)cs2)cc1`, the viability is 97.5% (inactive) in test [1], 91.5% (inactive) in test [2], 87.6% in test [3] (setting [6]) and 91.5% in test [3] (setting [7]). Also, in test [3] (H69AR cells + 2 uM doxorubicin), the differential viability (reversal) is 3.88% (inactive). The inhibition is -3.64% (inactive) in test [4] and 2.7% (inactive) in test [5].
`Cc1nn(Cc2ccccc2)c(C)c1NC(=O)CCC(=O)O`: the viability was 110% (inactive) in test [1], 89.4% (inactive) in test [2], 97.7% in test [3] (setting [6]) and 89.4% in test [3] (setting [7]). Besides, the differential viability (reversal) in test [3] (H69AR cells + 2 uM doxorubicin) was -8.23% (inactive). The values for the inhibition in test [4] and in test [5] were 3.42% (inactive) and -1.75% (inactive), respectively.
Regarding `CC(=O)c1c(C)[nH]c(C(=O)NC2=NCCS2)c1C`, the viability in test [1] is 80.9% (inactive); in test [2], 99.8% (inactive); in test [3] (setting [6]) it was 76.5%; in test [3] (setting [7]), 99.8%. The differential viability (reversal) in test [3] (H69AR cells + 2 uM doxorubicin) was 23.3% (inactive). Besides, the figures for the inhibition in test [4] and in test [5] were -3.51% (inactive) and -5.4% (inactive), respectively.
For `CCOc1ccc(-c2nc(C#N)c(N3CCN(C)CC3)o2)cc1`, the viability in test [1] is 82.1% (inactive); in test [2], 97.6% (inactive); in test [3] (setting [6]), 96.7%; in test [3] (setting [7]), 97.6%. For the same compound, the differential viability (reversal) in test [3] (H69AR cells + 2 uM doxorubicin) is 0.87% (inactive). Further, the inhibition was -1.6% (inactive) in test [4] and 11.3% (inactive) in test [5].
Regarding `Cc1cccnc1NC(=O)CCCN1C(=O)c2ccccc2C1=O`, the viability in test [1] was 114% (inactive); in test [2] it was 94.7% (inactive); in test [3] (setting [6]), 90%; in test [3] (setting [7]), 94.7%. The differential viability (reversal) in test [3] (H69AR cells + 2 uM doxorubicin) is 4.67% (inactive). Besides, the figures for the inhibition in test [4] and in test [5] were -6.13% (inactive) and 3.97% (inactive), respectively.
As to `COc1ccc(CN2C(=O)c3ccccc3C2C(=O)NC2CCCC2)c(OC)c1` (centres undefined), the viability was 104% (inactive) in test [1], 86.2% (inactive) in test [2], 84.9% in test [3] (setting [6]) and 86.2% in test [3] (setting [7]). Also, the differential viability (reversal) in test [3] (H69AR cells + 2 uM doxorubicin) was 1.22% (inactive). Also, the inhibition in test [4] is 0.53% (inactive); in test [5], -4.6% (inactive).
For the compound `CCOC(=O)N1CCC(N(C(=O)Nc2ccc(Cl)c(Cl)c2)C(C)CC)CC1` (centres undefined), the viability was 79.3% (inactive) in test [1], 97.7% (inactive) in test [2], 93.4% in test [3] (setting [6]) and 97.7% in test [3] (setting [7]). In addition, the differential viability (reversal) in test [3] (H69AR cells + 2 uM doxorubicin) is 4.27% (inactive). For the same compound, the inhibition in test [4] was -2.63% (inactive); in test [5], 0.79% (inactive).
Consider `Cc1cc(/N=C/N(C)C)on1`, for which the viability in test [1] was 82.4% (inactive); in test [2], 93.7% (inactive); in test [3] (setting [6]) it was 81.7%; in test [3] (setting [7]) it was 93.7%. Moreover, the differential viability (reversal) in test [3] (H69AR cells + 2 uM doxorubicin) was 12% (inactive). Besides, the inhibition was -4.94% (inactive) in test [4] and 2.06% (inactive) in test [5].
`CCCc1cc(=O)[nH]c(/N=C(\N)Nc2ccccc2)n1`: the viability is 80.8% (inactive) in test [1], 82.4% (inactive) in test [2], 96.3% in test [3] (setting [6]) and 82.4% in test [3] (setting [7]). In addition, in test [3] (H69AR cells + 2 uM doxorubicin), the differential viability (reversal) was -13.9% (inactive). In addition, the inhibition in test [4] is -0.13% (inactive); in test [5], 3.49% (inactive).
`C=CCn1c(SCC(=O)NCC2CCCO2)nnc1C1CCCCC1` (centres undefined): the viability in test [1] was 104% (inactive); in test [2], 97.5% (inactive); in test [3] (setting [6]) it was 87.8%; in test [3] (setting [7]), 97.5%. Also, in test [3] (H69AR cells + 2 uM doxorubicin), the differential viability (reversal) was 9.64% (inactive). Also, the inhibition was -6.88% (inactive) in test [4] and -0.32% (inactive) in test [5].

By viability is commonly meant a read-out of living cells in per cent, often relative to untreated cells. Usually inhibition stands for the change of the read-out against control, counted positive when it falls.
